Measured values from ChEMBL document CHEMBL4219161, “New phenylaniline derivatives as modulators of amyloid protein precursor metabolism” (Bioorg Med Chem, 2018).

What was measured:
Assay type in all cases: cell-based
[1] = target: T1, Amyloid-beta precursor protein (Homo sapiens, UniProt P05067); test: Modulation of human wild-type APP695 expressed in SH-SY5Y cells assessed as increase in ACID level at 10 uM measured after 24 hrs by Western blot analysis relative to amodiaquine
Method in brief: (§1)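 Stable human APP695 SY5Y clone (SY5Y-APPwt) was treated with compound for 24 h and lysed in Laemmli buffer with protease inhibitors. 20 µg protein/lane was separated on 16% Tris-Tricine gel and transferred to PVDF. Blots were probed with rabbit antiserum against the APP C-terminal 17 residues (1:4000, overnight at 4 °C) and read by chemiluminescence with densitometric area-under-curve. H3 was used as reprobe.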

[2] = target: T1, Amyloid-beta precursor protein; test: Modulation of human wild-type APP695 expressed in SH-SY5Y cells assessed as increase in AICD level at 3 uM measured after 24 hrs by Western blot analysis relative to chloroquine
Method in brief: (§2)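 SY5Y stably transfected with human APP695 (pcDNA3.1, G418-selected clone SY5Y-APPwt) was plated 24 h before treatment and exposed to compound for 24 h. Lysates were made in Laemmli buffer with protease inhibitors and sonicated. 20 µg protein/lane was run on 16% Tris-Tricine gel and blotted to PVDF. Blots were probed overnight at 4 °C with APP C-terminal (last 17 aa) rabbit antiserum 1:4000 and developed by chemiluminescence. Band area was quantified with H3 reprobe. Result is the fragment level ratio of compound to chloroquine, both at 3 µM; mean of ≥3 independent experiments.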

[3] = target: T1, Amyloid-beta precursor protein; test: Modulation of human wild-type APP695 expressed in SH-SY5Y cells assessed as inhibition of amyloid beta (1 to 40 residues) production measured after 24 hrs
Method in brief: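 SY5Y-APPwt cells (stable human APP695 clone) were exposed to compound for 24 h. Conditioned medium was spun at 200×g, frozen at −80 °C and assayed by ELISA for Aβ1-40 or Aβ1-42, with samples in duplicate and experiments in triplicate. Values were normalised to untreated control set to 100%. IC50 is the concentration lowering secreted Aβ to 50% of basal; mean of ≥3 independent experiments.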

[4] = target: T1, Amyloid-beta precursor protein; test: Modulation of human wild-type APP695 expressed in SH-SY5Y cells assessed as increase in CTFalpha level at 3 uM measured after 24 hrs by Western blot analysis relative to amodiaquine; method in brief: as §1
[5] = Cytotoxicity against human SH-SY5Y cells after 72 hrs by MTT assay
Method in brief: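 SH-SY5Y cells grown in DMEM with 10% heat-inactivated FBS, 2 mM L-glutamine, non-essential amino acids and penicillin/streptomycin at 37 °C, 5% CO2. Cells were exposed to compounds at 100, 50, 10, 5, 1, 0.5, 0.1 and 0.05 µM, in under 0.1% DMSO, for 72 h. Growth was read by colorimetric MTT; CC50 taken as the concentration causing 50% cell death.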

[6] = target: T1, Amyloid-beta precursor protein; test: Modulation of human wild-type APP695 expressed in SH-SY5Y cells assessed as increase in CTFalpha level at 3 uM measured after 24 hrs by Western blot analysis relative to chloroquine; method in brief: as §2
[7] = target: T1, Amyloid-beta precursor protein; test: Modulation of human wild-type APP695 expressed in SH-SY5Y cells assessed as increase in ACID level at 3 uM measured after 24 hrs by Western blot analysis relative to amodiaquine; method in brief: as §1
[8] = target: T1, Amyloid-beta precursor protein; test: Modulation of human wild-type APP695 expressed in SH-SY5Y cells assessed as increase in CTFalpha level at 10 uM measured after 24 hrs by Western blot analysis relative to chloroquine; method in brief: as §1
[9] = target: T1, Amyloid-beta precursor protein; test: Modulation of human wild-type APP695 expressed in SH-SY5Y cells assessed as increase in CTFalpha level at 10 uM measured after 24 hrs by Western blot analysis relative to amodiaquine; method in brief: as §1

T1 sequence (P05067 whole entry): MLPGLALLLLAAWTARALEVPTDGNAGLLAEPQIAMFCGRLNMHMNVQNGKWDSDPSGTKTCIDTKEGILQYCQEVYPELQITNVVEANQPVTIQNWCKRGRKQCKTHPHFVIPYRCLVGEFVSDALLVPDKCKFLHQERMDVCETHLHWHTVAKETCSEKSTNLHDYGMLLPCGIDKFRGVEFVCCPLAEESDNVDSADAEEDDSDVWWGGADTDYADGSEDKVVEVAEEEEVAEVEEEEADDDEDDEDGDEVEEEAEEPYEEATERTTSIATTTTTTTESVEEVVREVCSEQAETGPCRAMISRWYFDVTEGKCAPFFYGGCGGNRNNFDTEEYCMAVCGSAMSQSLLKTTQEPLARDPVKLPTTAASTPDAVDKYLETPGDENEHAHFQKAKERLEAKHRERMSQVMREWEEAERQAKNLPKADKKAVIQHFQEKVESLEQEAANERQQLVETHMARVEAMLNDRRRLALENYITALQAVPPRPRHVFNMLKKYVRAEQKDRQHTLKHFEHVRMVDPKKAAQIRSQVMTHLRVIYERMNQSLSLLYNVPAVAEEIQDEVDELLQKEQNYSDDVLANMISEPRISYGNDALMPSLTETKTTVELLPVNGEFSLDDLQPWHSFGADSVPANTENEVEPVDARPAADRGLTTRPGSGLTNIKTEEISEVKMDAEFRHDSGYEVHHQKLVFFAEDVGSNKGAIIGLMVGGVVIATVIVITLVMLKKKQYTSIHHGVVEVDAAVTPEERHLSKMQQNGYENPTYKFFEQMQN

Structure (SMILES)	fold change (FC) [1]	fold change (FC) [2]	IC50 [3]	fold change (FC) [4]	fold change (FC) [6]	fold change (FC) [7]	fold change (FC) [8]	fold change (FC) [9]	CC50 at 72 h [5]
O=C(NCCN1CCCCC1)c1cc(Nc2ccccc2CN2CCOCC2)cc(C(=O)NCCN2CCCCC2)c1			> 10 µM						> 100 µM
CN1CCN(Cc2ccccc2-c2cc(C(=O)NCCN3CCCCC3)cc(C(=O)NCCN3CCCCC3)c2)CC1			> 10 µM						> 100 µM
CN(C)Cc1ccccc1-c1cc(C(=O)NCCN2CCCCC2)cc(C(=O)NCCN2CCCCC2)c1			> 10 µM						> 100 µM
CN1CCN(Cc2ccccc2Nc2cc(C(=O)NCCN3CCCCC3)cc(C(=O)NCCN3CCCCC3)c2)CC1			> 10 µM						> 100 µM
O=C(NCCN1CCCCC1)c1cc(C(=O)NCCN2CCCCC2)cc(-c2ccccc2CN2CCOCC2)c1			> 10 µM						> 100 µM
O=C(NCCN1CCCCC1)c1cc(C(=O)NCCN2CCCCC2)cc(-c2ccccc2CN2CCCCC2)c1		1.9	6.2 µM		1.4				> 100 µM
c1ccc(-c2cc(CNCCN3CCCCC3)cc(CNCCN3CCCCC3)c2)c(CN2CCCCC2)c1			> 10 µM						> 100 µM
CN1CCN(Cc2ccccc2-c2cc(CNCCN3CCCCC3)cc(CNCCN3CCCCC3)c2)CC1			> 10 µM						> 100 µM
c1ccc(Nc2cc(CNCCN3CCCCC3)cc(CNCCN3CCCCC3)c2)c(CN2CCOCC2)c1		1.3	6.6 µM		0.9				77 µM
CN(C)Cc1ccccc1-c1cc(CNCCN2CCCCC2)cc(CNCCN2CCCCC2)c1			> 10 µM						> 100 µM
Oc1c(CN2CCCC2)cc(Nc2ccnc3cc(Cl)ccc23)cc1CN1CCCC1		0.6	5.1 µM		0.5				30 µM
CN(C)Cc1ccccc1Nc1cc(C(=O)NCCN2CCCCC2)cc(C(=O)NCCN2CCCCC2)c1		3	8.2 µM		1				> 100 µM
CCN(CC)Cc1cc(NCCN2CCCCC2)cc(Nc2ccnc3cc(Cl)ccc23)c1		0.4	10 µM		0.5				15 µM
CN1CCN(Cc2ccccc2Nc2cc(CNCCN3CCCCC3)cc(CNCCN3CCCCC3)c2)CC1			> 10 µM						> 100 µM
c1ccc(-c2cc(CNCCN3CCCCC3)cc(CNCCN3CCCCC3)c2)c(CN2CCOCC2)c1			> 10 µM						> 100 µM
CCN(CC)CCCC(C)Nc1ccnc2cc(Cl)ccc12 (stereo not drawn) [CHLOROQUINE]		1	7 µM		1				30 µM
CN(C)Cc1ccccc1Nc1cc(CNCCN2CCCCC2)cc(CNCCN2CCCCC2)c1			> 10 µM						> 100 µM

Compounds with a lower IC50 [3], results first:

fold change (FC) [1]	fold change (FC) [2]	IC50 [3]	fold change (FC) [4]	fold change (FC) [6]	fold change (FC) [7]	fold change (FC) [8]	fold change (FC) [9]	Structure (SMILES)	CC50 at 72 h [5]
10	4	4.6 µM	5.6 to 5.75	2.6	3.2 to 10			c1ccc(Nc2cc(CNCCN3CCCCC3)cc(CNCCN3CCCCC3)c2)c(CN2CCCCC2)c1	> 100 µM
	3.4	1.7 µM		2.1				CN(C)CCN(C)Cc1cc(NC(=O)CN2CCCCC2)cc(Nc2ccnc3cc(Cl)ccc23)c1	4 µM
	2.3	4.1 µM	5.6 to 5.75	2.8	3.2 to 10	3	3	O=C(NCCN1CCCCC1)c1cc(Nc2ccccc2CN2CCCCC2)cc(C(=O)NCCN2CCCCC2)c1	> 100 µM
	0.4	4 µM		0.5				CCN(CC)Cc1cc(Nc2ccnc3cc(Cl)ccc23)ccc1O [AMODIAQUINE]	10 µM
	1.1	2.3 µM		1.4				CN1CCN(c2cc(Nc3ccnc4cc(Cl)ccc34)cc(N3CCN(C)CC3)c2)CC1	> 15 µM
	2.3	2 µM		1.7				CN(C)CCNCc1cc(NC(=O)CN2CCCCC2)cc(Nc2ccnc3cc(Cl)ccc23)c1	15 µM
	0.5	3.1 µM		0.7				O=C(CN1CCCCC1)Nc1cc(CN2CCOCC2)cc(Nc2ccnc3cc(Cl)ccc23)c1	10 µM
	0.5	4.5 µM		0.6				CCN(CC)Cc1cccc(Nc2ccnc3cc(Cl)ccc23)c1	12 µM
	1.2	2.5 µM		1.2				Clc1ccc2c(Nc3cc(CN4CCOCC4)cc(NCCN4CCCCC4)c3)ccnc2c1	10 µM
	0.9	1.5 µM		1.6				CCN(CC)Cc1cc(NC(=O)CN2CCCCC2)cc(Nc2ccnc3cc(Cl)ccc23)c1	4 µM
